Experimental data published in ChEMBL document CHEMBL1140959, “Inhibition of PDGFR tyrosine kinase activity by a series of novel N-(3-(4-(pyridin-3-yl)-1H-imidazol-2-ylamino)phenyl)amides: a SAR study on the bioisosterism of pyrimidine and imidazole” (Eur J Med Chem, 2008).
The source made the active and inactive calls. The rule behind the calls is not given here.

These compounds were tested against Receptor-type tyrosine-protein kinase FLT3 (Homo sapiens) (UniProt P36888) (assay: Inhibition of FLT3 autophosphorylation in human EOL1 cells up to 10 ug/ml by immunoblotting).
Sequence of Receptor-type tyrosine-protein kinase FLT3 (Homo sapiens) (P36888 whole entry): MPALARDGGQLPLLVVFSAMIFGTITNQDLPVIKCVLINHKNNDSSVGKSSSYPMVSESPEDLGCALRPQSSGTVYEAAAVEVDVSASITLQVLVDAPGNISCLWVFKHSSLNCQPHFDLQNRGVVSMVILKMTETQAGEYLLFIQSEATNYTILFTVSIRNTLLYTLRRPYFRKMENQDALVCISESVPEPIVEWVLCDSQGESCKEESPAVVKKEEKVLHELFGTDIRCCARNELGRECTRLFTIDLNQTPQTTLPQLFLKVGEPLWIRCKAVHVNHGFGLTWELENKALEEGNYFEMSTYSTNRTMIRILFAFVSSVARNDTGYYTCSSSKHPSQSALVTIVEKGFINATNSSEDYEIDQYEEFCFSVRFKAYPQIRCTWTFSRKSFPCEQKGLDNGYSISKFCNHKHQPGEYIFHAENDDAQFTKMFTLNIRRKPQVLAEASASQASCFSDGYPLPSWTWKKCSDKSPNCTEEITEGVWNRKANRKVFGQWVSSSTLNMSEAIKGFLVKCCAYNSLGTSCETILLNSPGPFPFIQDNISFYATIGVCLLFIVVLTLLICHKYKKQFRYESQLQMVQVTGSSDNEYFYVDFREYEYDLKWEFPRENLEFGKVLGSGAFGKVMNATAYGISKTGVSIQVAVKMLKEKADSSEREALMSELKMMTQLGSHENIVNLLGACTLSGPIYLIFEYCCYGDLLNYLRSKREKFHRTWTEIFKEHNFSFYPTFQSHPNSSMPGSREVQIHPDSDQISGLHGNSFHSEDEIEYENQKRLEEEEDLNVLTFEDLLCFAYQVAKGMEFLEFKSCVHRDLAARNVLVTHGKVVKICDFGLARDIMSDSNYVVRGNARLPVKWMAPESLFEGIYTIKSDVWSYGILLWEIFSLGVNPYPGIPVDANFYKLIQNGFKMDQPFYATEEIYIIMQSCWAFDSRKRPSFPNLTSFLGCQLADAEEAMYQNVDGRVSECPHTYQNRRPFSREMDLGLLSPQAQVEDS
Format: cell-based

Row | Structure (SMILES) | Activity
1 | COc1ccc(C(=O)Nc2ccc(C)c(Nc3nc(-c4cccnc4)c[nH]3)c2)cc1 | inactive
2 | Cc1ccc(NC(=O)c2ccccc2)cc1Nc1nc(-c2cccnc2)c[nH]1 | inactive
3 | Cc1ccc(NC(=O)c2ccc(N)cc2)cc1Nc1nc(-c2cccnc2)c[nH]1 | inactive
4 | Cc1ccc(NC(=O)c2ccc([N+](=O)[O-])cc2)cc1Nc1nc(-c2cccnc2)c[nH]1 | inactive
5 | Cc1ccc(NC(=O)c2ccc(CN3CCN(C)CC3)cc2)cc1Nc1nc(-c2cccnc2)c[nH]1 | inactive
6 | COc1cc(C(=O)Nc2ccc(C)c(Nc3nc(-c4cccnc4)c[nH]3)c2)cc(OC)c1OC | inactive
7 | Cc1ccc(N)cc1Nc1nc(-c2ccncc2)c[nH]1 | inactive
8 | CCCCCCCCCCc1ccc(C(=O)Nc2ccc(C)c(Nc3nc(-c4cccnc4)c[nH]3)c2)cc1 | inactive
9 | Nc1cccc(Nc2nc(-c3cccnc3)c[nH]2)c1 | inactive
10 | Cc1ccc(NC(=O)c2ccncc2)cc1Nc1nc(-c2cccnc2)c[nH]1 | inactive
11 | CCc1ccc([N+](=O)[O-])cc1Nc1nc(-c2cccnc2)c[nH]1 | inactive
12 | Cc1ccc([N+](=O)[O-])cc1Nc1nc(-c2cccnc2)c[nH]1 | inactive
13 | Cc1ccc(C(=O)Nc2ccc(C)c(Nc3nc(-c4cccnc4)c[nH]3)c2)cc1 | inactive
14 | Cc1ccc(N)cc1Nc1nc(-c2cccnc2)c[nH]1 | inactive
15 | O=[N+]([O-])c1cccc(Nc2nc(-c3cccnc3)c[nH]2)c1 | inactive
16 | Cc1ccc(N)cc1Nc1nc(-c2ccccc2)c[nH]1 | inactive
17 | Cc1ccc(NC(=O)c2ccc(Cl)cc2)cc1Nc1nc(-c2cccnc2)c[nH]1 | inactive
18 | CCc1ccc(N)cc1Nc1nc(-c2cccnc2)c[nH]1 | inactive
19 | Cc1ccc([N+](=O)[O-])cc1Nc1nc(-c2ccncc2)c[nH]1 | inactive
20 | Cc1ccc([N+](=O)[O-])cc1Nc1nc(-c2ccccc2)c[nH]1 | inactive

These compounds were tested against Platelet-derived growth factor receptor (Mus musculus, UniProt P05622+P26618) (assay: Inhibition of PDGFR autophosphorylation in mouse Swiss 3T3 fibroblast by immunoblotting).
Procedure, shortened: (§1)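 PDGFR autophosphorylation in Swiss 3T3 cells was assayed by a previously described method. IC50 was fitted to a six-concentration curve, with duplicate or triplicate determinations.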

Row | Structure (SMILES) | IC50 [µM]
21 | COc1ccc(C(=O)Nc2ccc(C)c(Nc3nc(-c4cccnc4)c[nH]3)c2)cc1 | > 30
22 | Cc1ccc(NC(=O)c2ccccc2)cc1Nc1nc(-c2cccnc2)c[nH]1 | 0.3
23 | Cc1ccc(C(=O)Nc2cccc(Nc3nc(-c4cccnc4)c[nH]3)c2)cc1 | 0.2
24 | CC(=O)Nc1ccc(C)c(Nc2nc(-c3cccnc3)c[nH]2)c1 | 5.9
25 | Cc1ccc(NC(=O)c2ccc(N)cc2)cc1Nc1nc(-c2cccnc2)c[nH]1 | > 30
26 | Cc1ccc(NC(=O)c2ccccc2)cc1Nc1nc(-c2ccccc2)c[nH]1 | 7.1
27 | Cc1ccc(NC(=O)c2ccc([N+](=O)[O-])cc2)cc1Nc1nc(-c2cccnc2)c[nH]1 | > 30
28 | Cc1ccc(NC(=O)c2ccccc2C)cc1Nc1nc(-c2cccnc2)c[nH]1 | 0.6
29 | Cc1ccc(NC(=O)c2ccc(CN3CCN(C)CC3)cc2)cc1Nc1nc(-c2cccnc2)c[nH]1 | > 10
30 | COc1cc(C(=O)Nc2ccc(C)c(Nc3nc(-c4cccnc4)c[nH]3)c2)cc(OC)c1OC | > 10
31 | Cc1cccc(C(=O)Nc2ccc(C)c(Nc3nc(-c4cccnc4)c[nH]3)c2)c1 | 2.2
32 | Cc1ccc(NC(=O)c2ccc(CN3CCN(C)CC3)cc2)cc1Nc1nc(-c2ccncc2)c[nH]1 | > 10
33 | CC(=O)Nc1ccc(C)c(Nc2nccc(-c3cccnc3)n2)c1 | 50
34 | Cc1ccccc1C(=O)Nc1cccc(Nc2nc(-c3cccnc3)c[nH]2)c1 | 0.6
35 | Cc1cccc(C(=O)Nc2cccc(Nc3nc(-c4cccnc4)c[nH]3)c2)c1 | 0.3
36 | CCCCCCCCCCc1ccc(C(=O)Nc2ccc(C)c(Nc3nc(-c4cccnc4)c[nH]3)c2)cc1 | > 10
37 | CCc1ccc(NC(=O)c2cccc(C)c2)cc1Nc1nc(-c2cccnc2)c[nH]1 | 0.3
38 | Cc1ccc(NC(=O)c2ccncc2)cc1Nc1nc(-c2cccnc2)c[nH]1 | 1.8
39 | Cc1ccc(NC(=O)c2ccccc2)cc1Nc1nccc(-c2cccnc2)n1 | 0.1
40 | Cc1ccc(NC(=O)c2ccccc2)cc1Nc1nc(-c2ccncc2)c[nH]1 | > 10
41 | Cc1ccc(C(=O)Nc2ccc(C)c(Nc3nc(-c4cccnc4)c[nH]3)c2)cc1 | 0.2
42 | Cc1ccc(NC(=O)c2ccc(CN3CCN(C)CC3)cc2)cc1Nc1nccc(-c2cccnc2)n1 [IMATINIB] | 0.3
43 | CC(=O)Nc1ccc(C)c(Nc2nc(-c3ccccc3)c[nH]2)c1 | > 30
44 | CCc1ccc(NC(=O)c2ccccc2C)cc1Nc1nc(-c2cccnc2)c[nH]1 | 1.6
45 | Cc1ccc(NC(=O)c2ccc(Cl)cc2)cc1Nc1nc(-c2cccnc2)c[nH]1 | 0.4
46 | CCc1ccc(NC(=O)c2ccc(C)cc2)cc1Nc1nc(-c2cccnc2)c[nH]1 | 6.5
47 | CCc1ccc(NC(=O)c2ccccc2)cc1Nc1nc(-c2cccnc2)c[nH]1 | 4.7
48 | CN1CCN(Cc2ccc(C(=O)Nc3cccc(Nc4nc(-c5cccnc5)c[nH]4)c3)cc2)CC1 | 6.5
49 | Cc1ccc(NC(=O)c2ccc(CN3CCN(C)CC3)cc2)cc1Nc1nc(-c2ccccc2)c[nH]1 | > 10

These compounds were tested on FLT3 (Homo sapiens) (assay: Inhibition of FLT3 autophosphorylation in human EOL-1 cells up to 10 ug/ml by immunoblotting).

Row | Structure (SMILES) | Activity
50 | Cc1ccc(NC(=O)c2ccccc2)cc1Nc1nc(-c2cccnc2)c[nH]1 | inactive
51 | Cc1ccc(NC(=O)c2ccncc2)cc1Nc1nc(-c2cccnc2)c[nH]1 | inactive
52 | Cc1ccc(C(=O)Nc2ccc(C)c(Nc3nc(-c4cccnc4)c[nH]3)c2)cc1 | inactive
53 | Cc1ccc(NC(=O)c2ccc(Cl)cc2)cc1Nc1nc(-c2cccnc2)c[nH]1 | inactive

The compounds below were run against Platelet-derived growth factor receptor (Mus musculus) (UniProt P05622+P26618) (assay: Inhibition of PDGFR autophosphorylation in mouse Swiss 3T3 fibroblast up to 10 ug/ml by immunoblotting).
Procedure, shortened: as §1

Row | Structure (SMILES) | Activity
54 | COc1ccc(C(=O)Nc2ccc(C)c(Nc3nc(-c4cccnc4)c[nH]3)c2)cc1 | inactive
55 | Cc1ccc(NC(=O)c2ccc(N)cc2)cc1Nc1nc(-c2cccnc2)c[nH]1 | inactive
56 | Cc1ccc(NC(=O)c2ccc([N+](=O)[O-])cc2)cc1Nc1nc(-c2cccnc2)c[nH]1 | inactive
57 | Cc1ccc(NC(=O)c2ccc(CN3CCN(C)CC3)cc2)cc1Nc1nc(-c2cccnc2)c[nH]1 | inactive
58 | COc1cc(C(=O)Nc2ccc(C)c(Nc3nc(-c4cccnc4)c[nH]3)c2)cc(OC)c1OC | inactive
59 | Cc1ccc(N)cc1Nc1nc(-c2ccncc2)c[nH]1 | inactive
60 | CCCCCCCCCCc1ccc(C(=O)Nc2ccc(C)c(Nc3nc(-c4cccnc4)c[nH]3)c2)cc1 | inactive
61 | Nc1cccc(Nc2nc(-c3cccnc3)c[nH]2)c1 | inactive
62 | CCc1ccc([N+](=O)[O-])cc1Nc1nc(-c2cccnc2)c[nH]1 | inactive
63 | Cc1ccc([N+](=O)[O-])cc1Nc1nc(-c2cccnc2)c[nH]1 | inactive
64 | Cc1ccc(N)cc1Nc1nc(-c2cccnc2)c[nH]1 | inactive
65 | O=[N+]([O-])c1cccc(Nc2nc(-c3cccnc3)c[nH]2)c1 | inactive
66 | Cc1ccc(N)cc1Nc1nc(-c2ccccc2)c[nH]1 | inactive
67 | CCc1ccc(N)cc1Nc1nc(-c2cccnc2)c[nH]1 | inactive
68 | Cc1ccc([N+](=O)[O-])cc1Nc1nc(-c2ccncc2)c[nH]1 | inactive
69 | Cc1ccc([N+](=O)[O-])cc1Nc1nc(-c2ccccc2)c[nH]1 | inactive
